These results are taken from PubChem BioAssay.

Assay [1] in a line: OD615 S. cerevisiae growth inhibition, permissive medium, pilot counter-assay, permissive growth control for S. cerevisiae lifespan shortening project (AID 705;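 active = growth inhibition above 25% in both replicates, a cutoff set 3 SD above the mean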). To be noted: OD615, 24 h, at 10 µM, active compounds read high. The procedure, abridged: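 System: Engineered DeaD yeast | Buffer or medium: SC raffinose/galactose permissive medium | Doses: 10 µM single dose, 0.25% DMSO | Times: 24 h exposure, 30 °C | Measured by: OD615 turbidity read | Read-out: Yeast growth inhibition indicated by reduced 24 h OD615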

Assay [2] can be described thus: Restrictive medium S. cerevisiae growth inhibition, OD615, pilot screen of yeast lifespan reduction project, restrictive growth control (AID 706;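 active = growth inhibition above a set limit, 3 SD over mean compound inhibition, in both replicates, cut at about 43% in these data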;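 note: modified DeaD lifespan yeast strain shifted to restrictive glucose medium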). To be noted: OD615, 48 h, at 10 µM, active compounds read high. The procedure, abridged: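 Assay system: engineered S. cerevisiae DeaD strain; Buffer or medium: CSMM-D glucose medium; Dosing: 10 µM compound, 0.25% DMSO; Times: cell pre-growth 4 h, compound exposure 48 h, 30 °C; Detection: absorbance (optical density) measured at 615 nm.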

Assay [3] is described as follows: viability gain of MRP-1-high H69AR cells under doxorubicin, pilot screen, MRP-1 activator project, CellTiter-Glo, duplicate (AID 807).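 Note: compound pretreatment 18-22 h then 72 h combined with doxorubicin; 0% = doxorubicin alone and 100% = vehicle without doxorubicin.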 The settings on record: H69AR viability with doxorubicin, CellTiter-Glo luminescence; at 10 µM; active compounds read high.
Assay [4] in a line: growth suppression of beta-catenin knockout HCT116, pilot screen, human colon tumor cells (AID 823;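 active = cell viability at or below a set limit in both duplicate runs, the limit being the all-compound median minus 4 SD, cut at about 23% in these data, passing the limit was not always enough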;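 note: 0% = wells killed by 20 µM Hyamine and 100% = untreated DMSO cell wells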). To be noted: CellTiter-Glo, 60 h, at 10 µM, active compounds read low.
The nature of assay [5]: growth suppression of PTEN-deleted HCT116, pilot screen, cell-based, HCT116 clonal line, CellTiter-Glo (AID 824;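 active = viability at or below 27.92% in each of two runs, the all-compound median minus 4 SD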;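 note: 0% = 20 µM Hyamine control and 100% = vehicle cell control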). The settings on record: 60 h, at 10 µM, active compounds read low.
Assay [6] can be described thus: inhibitors of the yeast RAM network, pilot screen, dse1pr::URA3 reporter, 5-FOA selection (AID 869;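 active = inhibition over a set limit, the all-compound mean plus 3 SD, in both replicate runs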;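 note: 0% = DMSO wells with no growth and 100% = 10 µM 1-NA-PP1 with full growth; RAM network block rescues cells from 5-FOA so hits raise OD615 growth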). To be noted: S. cerevisiae dse1pr::URA3 5-FOA growth, OD615, 2 d; at 10 µM; active compounds read high; strain carries analog-sensitive mutant Cbk1 kinase.
A short description of assay [7]: RAM signaling pathway blockade in yeast – S. cerevisiae, Pdr1DBD-CYC8 efflux-inhibited sensitized strain, primary screen (AID 1298;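 active = RAM network inhibition above 8.4% in each of two replicates, 3 SD over the compound average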;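 note: 0% = DMSO untreated cells without growth and 100% = 10 µM 1-NA-PP1 full growth; higher means more yeast growth rescued from 5-FOA killing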). To be noted: S. cerevisiae cbk1-as DSE1-URA3 strain, 5-FOA growth OD615, 2 d; at 50 µM; active compounds read high.

The structures appear in SMILES notation. A number with no mark means an inactive call. Inconclusive results are not listed. Calls of active or inactive are those of the source.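 Rule for the calls, unless noted: active = viability increase at or above a cutoff of the median across tested compounds plus 3 SD (cut at about 8.5% in these data, passing the limit was not always enough); inconclusive = some gains above the cutoff, reason not given; inactive = the rest.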

As to `Cc1cc(N)n2ncc(-c3cccc(Br)c3)c2n1`, the growth inhibition is 2.1% in assay [1] and -6.45% in assay [2]. In assay [3], the viability increase is -6.91%. For the same compound, the viability is 75.4% in assay [4] and 71.8% in assay [5]. In addition, the inhibition in assay [6] is 0.315%. For the same compound, the RAM network inhibition in assay [7] is 1.65%.

For `COc1cc(C(=O)NCC(c2ccco2)N2CCCC2)ccc1OCc1c(C)noc1C` (stereo not drawn), the figures for the growth inhibition in assay [1] and in assay [2] were 0.045% and -23.7%, respectively. The viability increase in assay [3] was -4.73%. The viability was 82.7% in assay [4] and 83.8% in assay [5]. Further, in assay [6], the inhibition is 1.03%. Moreover, in assay [7], the RAM network inhibition is 3.83%.

Regarding `COc1ccc(N(CC(=O)N2CCN(c3ccccc3)CC2)S(=O)(=O)c2c(C)noc2C)cc1`, the growth inhibition in assay [1] was -9.29%; in assay [2] it was -0.83%. Besides, the viability increase in assay [3] is -4.48%. The viability in assay [4] is 93.7%; in assay [5], 85.6%. In addition, the inhibition in assay [6] is 0.315%. Further, the RAM network inhibition in assay [7] is 3.7%.

Take `CCNc1cc2oc(=O)c(CN3CCOCC3)c(C)c2cc1C`: the growth inhibition was 4.16% in assay [1] and 6.97% in assay [2]. For the same compound, the viability increase in assay [3] is -1.46%. The viability in assay [4] is 91%; in assay [5], 94.5%. The inhibition in assay [6] is 2.04%. Besides, in assay [7], the RAM network inhibition was 0.2%.

In the case of `Cc1ccc(C)c(C(=O)CSc2n[nH]c(C)n2)c1`, the figures for the growth inhibition in assay [1] and in assay [2] were 0.045% and 11.3%, respectively. The viability increase in assay [3] is -0.91%. For the same compound, the viability in assay [4] and in assay [5] was 102% each time. For the same compound, in assay [6], the inhibition was 1.77%. Further, the RAM network inhibition in assay [7] was 1.5%.

With `CC(C)C(NC(=O)C12CC3CC(CC(C3)C1)C2)C(=O)NC1=NCCS1` (stereo not drawn), the figures for the growth inhibition in assay [1] and in assay [2] were -6.21% and 7.3%, respectively. Moreover, the viability increase in assay [3] is -3.97%. Also, the viability was 88% in assay [4] and 89.2% in assay [5]. For the same compound, the inhibition in assay [6] is 2.41%. In addition, the RAM network inhibition in assay [7] is 4.34%.

`COC(=O)c1cccnc1-n1c(=O)c2cccnc2n(Cc2cccc(OC)c2)c1=O`: the growth inhibition is -13.7% in assay [1] and 4.94% in assay [2]. Moreover, the viability increase in assay [3] is -3.24%. The viability in assay [4] was 101%; in assay [5], 92.7%. The inhibition in assay [6] was 0.47%. Also, the RAM network inhibition in assay [7] was -1.41%.

Take `CC(C)c1nnc(NC(=O)CSc2ncn[nH]2)s1`: the growth inhibition in assay [1] was -14.4%; in assay [2], -13.9%. In addition, the viability increase in assay [3] was -0.74%. The viability in assay [4] is 98.3%; in assay [5], 94.2%. Also, the inhibition in assay [6] was 0.135%. The RAM network inhibition in assay [7] is 1.34%.

For the compound `CCCc1cc(C(=O)Nc2ccc(C)cc2)no1`, the figures for the growth inhibition in assay [1] and in assay [2] were -3.58% and -5.4%, respectively. Also, the viability increase in assay [3] was -0.63%. Further, the viability in assay [4] is 101%; in assay [5], 97.6%. Besides, the inhibition in assay [6] is 1.32%. In assay [7], the RAM network inhibition was 1.86%.

For the compound `CCOC(=O)c1c(NC(=O)c2cc(C3CC3)on2)sc(C(C)=O)c1C`, the growth inhibition in assay [1] is -3.19%; in assay [2] it was 0.635%. In assay [3], the viability increase is -1.49%. The values for the viability in assay [4] and in assay [5] were 104% and 93.3%, respectively. Further, in assay [6], the inhibition is 1.64%. In addition, in assay [7], the RAM network inhibition is -0.58%.

As to `Cc1cc(C)n(-c2nnc(C)n2/N=C/c2cc(Br)ccc2OCc2ccccc2)n1`, the growth inhibition in assay [1] was -10.3%; in assay [2], 13.9%. Further, the viability increase in assay [3] is -7.71%. The viability in assay [4] was 12.4% (active); in assay [5], 8.96% (active). For the same compound, in assay [6], the inhibition is 0.37%. Also, the RAM network inhibition in assay [7] was -1.07%.

For `Cn1c2c(c3ccccc31)CC/C2=N\O`, the results for the growth inhibition in assay [1] and in assay [2] were 1.57% and 18.9%, respectively. Further, the viability increase in assay [3] was -0.84%. In addition, the viability in assay [4] was 100%; in assay [5], 99%. The inhibition in assay [6] is 1%. For the same compound, the RAM network inhibition in assay [7] is 1.01%.

As for `c1ccc(Nc2nc(N3CCOCC3)nc(N3CCOCC3)n2)cc1`, the values for the growth inhibition in assay [1] and in assay [2] were 5.75% and 6.58%, respectively. In assay [3], the viability increase is -6.19%. In addition, the viability in assay [4] is 67.9%; in assay [5], 67.2%. The inhibition in assay [6] is 0.65%. Moreover, in assay [7], the RAM network inhibition is 1.44%.

As to `O=C(CSc1nc2c(c(=O)n1-c1ccc(Cl)cc1)SCC2)N1CCOCC1`, the growth inhibition in assay [1] is -10.3%; in assay [2], -2.5%. In addition, the viability increase in assay [3] was -2.79%. Further, the viability in assay [4] was 97.6%; in assay [5], 101%. Also, the inhibition in assay [6] was -0.06%. In assay [7], the RAM network inhibition is -0.16%.

Turning to `CCC(CC)C(=O)Nc1cc(C)c2c(=O)oc3ccccc3c2n1`, the growth inhibition in assay [1] is -17.2%; in assay [2], -12.2%. Also, the viability increase in assay [3] is -5.01%. Moreover, the values for the viability in assay [4] and in assay [5] were 62.5% and 64.2%, respectively. Moreover, in assay [6], the inhibition is 2.33%. Also, the RAM network inhibition in assay [7] was 9.87%.

In the case of `CCOc1ccc(C2CC(=O)NC(SC)=C2C#N)cc1` (stereo not drawn), the results for the growth inhibition in assay [1] and in assay [2] were -15.8% and -15.5%, respectively. Further, in assay [3], the viability increase is -2.65%. In addition, the viability in assay [4] is 104%; in assay [5] it was 94.9%. In assay [6], the inhibition is 0.595%. Also, in assay [7], the RAM network inhibition was 6.38%.

Regarding `CC(=O)N1CCC(N(CCCOC(C)C)C(=O)Nc2ccc(Cl)cc2)CC1`, the growth inhibition was -2.75% in assay [1] and 0.145% in assay [2]. In addition, the viability increase in assay [3] was -0.86%. Besides, the viability was 93% in assay [4] and 95.9% in assay [5]. Besides, the inhibition in assay [6] is 0.365%. Besides, the RAM network inhibition in assay [7] was 3.16%.

Regarding `CC(=O)Nc1cc(-c2nn3c(C)nnc3s2)ccc1C`, the growth inhibition is 3.93% in assay [1] and 1.4% in assay [2]. Also, the viability increase in assay [3] is -0.1%. Also, the viability was 98.7% in assay [4] and 90.3% in assay [5]. The inhibition in assay [6] was 3.41%. Besides, the RAM network inhibition in assay [7] was 3.72%.

On to `C=CCN(c1ccccc1)S(=O)(=O)c1ccc2c(c1)oc(=O)n2C`, for which the figures for the growth inhibition in assay [1] and in assay [2] were -15.1% and -18.7%, respectively. In assay [3], the viability increase was -2.65%. Also, the values for the viability in assay [4] and in assay [5] were 98.7% and 87.6%, respectively. Moreover, the inhibition in assay [6] was 2.14%. Further, in assay [7], the RAM network inhibition was 3.12%.

For `C=COCCn1c(-c2nonc2N)nc2ccccc21`, the values for the growth inhibition in assay [1] and in assay [2] were -6.54% and -3.9%, respectively. For the same compound, in assay [3], the viability increase was -4.61%. The viability is 82.4% in assay [4] and 74.9% in assay [5]. In addition, the inhibition in assay [6] is 1.75%. For the same compound, the RAM network inhibition in assay [7] was 6.18%.

Consider `O=C(OCCOCCN=C1NS(=O)(=O)c2ccccc21)C1CC(=O)N(c2ccccc2)C1` (stereo not drawn), for which the figures for the growth inhibition in assay [1] and in assay [2] were 4.05% and 5.13%, respectively. In assay [3], the viability increase was -1.16%. The viability in assay [4] was 100%; in assay [5], 87.3%. For the same compound, the inhibition in assay [6] is 2.11%. For the same compound, the RAM network inhibition in assay [7] was 1.23%.

`Cc1cccc(Cn2c(N3CCCCC3C)nc3c2c(=O)[nH]c(=O)n3C)c1` (stereo not drawn): the growth inhibition in assay [1] is -17.5%; in assay [2], -16.4%. Besides, the viability increase in assay [3] is -5.08%. For the same compound, the viability in assay [4] is 89.3%; in assay [5], 78%. In assay [6], the inhibition was 0.805%. The RAM network inhibition in assay [7] is 2.4%.

For the compound `Cc1ccc2oc(=O)c3cnn(CC(=O)NC4CCCCC4C)c3c2c1` (stereo not drawn), the growth inhibition was -14% in assay [1] and -9.46% in assay [2]. The viability increase in assay [3] was -2.9%. The viability was 95.1% in assay [4] and 84.1% in assay [5]. The inhibition in assay [6] is 1.73%. In addition, in assay [7], the RAM network inhibition was 0.7%.

For the compound `O=C1C(C=NCCN2CCOCC2)=C(O)c2ccccc21`, the growth inhibition is -15.9% in assay [1] and -26.8% in assay [2]. In assay [3], the viability increase is -1.88%. Also, the results for the viability in assay [4] and in assay [5] were 100% and 92.4%, respectively. The inhibition in assay [6] was 2.4%. Moreover, in assay [7], the RAM network inhibition is 3.56%.
